Measured values collected from several papers.
Compare with care: the assays were run in different laboratories.
TACR2: Substance-K receptor (TACR2, Homo sapiens, UniProt P21452)
PRKCA: Protein kinase C alpha type (PRKCA, Homo sapiens, UniProt P17252)
Nos1: Nitric oxide synthase 1 (Nos1, Rattus norvegicus, UniProt P29476)
HDAC8: Histone deacetylase 8 (HDAC8, Homo sapiens, UniProt Q9BY41)
Dipeptidyl peptidase 8: Dipeptidyl peptidase 8 (Homo sapiens, UniProt Q6V1X1)
USP8: Ubiquitin carboxyl-terminal hydrolase 8 (USP8, Homo sapiens, UniProt P40818)

CCN(CC)CCCC[C@H](NC(=O)[C@H](CC(C)C)NC(=O)[C@H](C)NC(=O)[C@H](Cc1ccccc1)NC(=O)c1ccc(C(C)(C)C)cc1)C(=O)N[C@@H](CO)C(=O)OC  inhibition (TACR2; ligand displacement; radioligand; 10 µM): 75%
C#Cc1n[nH]c2c(-c3cn([C@@H](C)c4ccccc4)c(=O)[nH]c3=O)cc(F)cc12  inhibition (PRKCA; enzyme activity; inhibitor; 0.1 µM): 9.6%
c1ccc(C(NCCNC(c2ccccc2)c2ccccc2)c2ccccc2)cc1  inhibition (Nos1; enzyme activity; inhibitor; 10 µM): 6%
COc1c2ccoc2cc2oc(=O)ccc12  inhibition (HDAC8; enzyme activity; inhibitor; 10 µM): 34.4%
N#Cc1ccc(NCCNCC(=O)N2N=CCC2C#N)nc1 (stereo not shown)  inhibition (Dipeptidyl peptidase 8; enzyme activity; inhibitor; 1 µM): 0%
C#Cc1n[nH]c2c(-c3cn(C(C)c4ccccn4)c(=O)[nH]c3=O)cc(F)cc12 (stereo not shown)  inhibition (Tyrosine-protein kinase Yes (YES1, Homo sapiens, UniProt P07947); enzyme activity; inhibitor; 1 µM): -0.2%
Cn1cc(-c2cc(F)cc(N3CCn4c(cc5c4CCCC5)C3=O)c2CO)cc(Nc2ccc(N3CCN(C4COC4)CC3)cn2)c1=O  inhibition (PRKCA; enzyme activity; inhibitor; 0.1 µM): -11%
CCOC(=O)c1ccc(OC(=O)CCCCCNC(=N)N)cc1  inhibition (USP8; enzyme activity; inhibitor; 10 µM): 0%
C[C@H](C(=O)N[C@H]1COc2ccccc2[C@@H]1S(C)(=O)=O)c1ccc(F)cc1  inhibition (Nos1; enzyme activity; inhibitor; 10 µM): 6%
Cn1cc(-c2cccc(N3CCc4c(sc5c4CC(C)(C)C5)C3=O)c2CO)cc(Nc2ccncn2)c1=O  inhibition (Testis-specific serine/threonine-protein kinase 2 (TSSK2, Homo sapiens, UniProt Q96PF2); enzyme activity; inhibitor; 1 µM): 2%
O=c1ccc2ccc3occc3c2o1  inhibition (HDAC8; enzyme activity; inhibitor; 10 µM): 33.9%
COc1cc(Nc2ncc(F)c(Nc3ccc4c(n3)NC(=O)C(C)(C)O4)n2)cc(OC)c1OC  inhibition (Ephrin type-A receptor 6 (EPHA6, Homo sapiens, UniProt Q9UF33); binding; competition with immobilised ligand; 10 µM): 82%
CN(C)C(=O)COC(=O)Cc1ccc(OC(=O)c2ccc(NC(=N)N)cc2)cc1  inhibition (Dipeptidyl peptidase 8; enzyme activity; inhibitor; 10 µM): 8%
CN(CCN1CCC(OC(=O)Nc2ccccc2-c2ccccc2)CC1)C(=O)c1ccc(CN2CCC(C(N)=O)CC2)cc1  inhibition (TACR2; ligand displacement; radioligand; 1 µM): 1%
N=C(N)c1ccc2cc(OC(=O)c3ccc(N=C(N)N)cc3)ccc2c1  inhibition (USP8; enzyme activity; inhibitor; 10 µM): 5%
O=C(Nc1cccnn1)N1CCN([C@@H]2CCOc3cc(C(F)(F)F)ccc32)CC1  inhibition (Somatostatin receptor type 4 (SSTR4, Homo sapiens, UniProt P31391); ligand displacement; 20 µM): 29%
